NPY-Y1 antag: blocks the human neuropeptide Y Y1 receptor; 200,000 compounds, 1% hits; HEK293-CNG Y1 cells, membrane potential fluorescence; NPY at EC95, then isoproterenol; inhibition, % at 3.6 µM; P25929;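 active = inhibition above the campaign mean inhibition of all tested compounds plus 3 SD, cut at about 20% in these data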;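 note: 0% = DMSO wells given NPY plus isoproterenol and 100% = isoproterenol alone without NPY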
Target sequence (P25929 whole entry, looked up): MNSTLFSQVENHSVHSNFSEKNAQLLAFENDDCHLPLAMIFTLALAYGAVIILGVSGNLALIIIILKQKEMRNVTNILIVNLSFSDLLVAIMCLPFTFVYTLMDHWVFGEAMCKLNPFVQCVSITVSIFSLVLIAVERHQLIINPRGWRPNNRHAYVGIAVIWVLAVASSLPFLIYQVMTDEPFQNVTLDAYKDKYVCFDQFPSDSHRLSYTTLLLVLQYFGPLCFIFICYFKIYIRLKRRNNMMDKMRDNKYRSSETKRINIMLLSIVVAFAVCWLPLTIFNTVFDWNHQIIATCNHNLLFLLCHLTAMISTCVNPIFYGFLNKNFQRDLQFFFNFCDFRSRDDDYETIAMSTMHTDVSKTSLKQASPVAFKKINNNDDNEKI
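Material: Y1- and CNG-channel-expressing HEK293 cells / Probe or stimulus: NPY 25 nM then isoproterenol 1 µM plus Ro 20-1724 25 µM / Doses: 3.6 µM single dose, DMSO 0.4% / Schedule: compound incubation 1 h at room temperature, readout 45 min post-stimulation / Signal: membrane potential fluorescence / Benchmarks: isoproterenol-only wells as full block versus NPY-plus-isoproterenol wells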
NPY1 pot ag: potentiates or activates human NPY-Y1 receptor; P25929; NPY-Y1 expressing cells, potentiator/agonist activation; activation, % at 3.6 µM; 220,000 compounds, 0.37% hits; AID 1304; in the data active = activation above about 33%, passing the limit was not always enough;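 note: cells stimulated with NPY at EC10 then isoproterenol at EC100; 0% = low agonist plus stimulus and 100% = saturating agonist plus stimulus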
NPY Y2 blocker: antagonists of human neuropeptide Y receptor Y2; NPY-Y2 expressing cells, antagonist mode; inhibition, % at 2.7 µM; 140,000 compounds, 0.99% hits; AID 793; in the data active = inhibition above about 17%;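 note: 0% = vehicle with agonist challenge and 100% = reference antagonist with challenge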
NPY-Y2 PAM-ag: potentiates or activates human NPY-Y2 receptor | 220,000 compounds, 0.45% hits | P49146 | cells expressing NPY-Y2, potentiator/agonist read-out | activation, % at 3.6 µM; in the data active = activation above about 27%;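 note: cells stimulated with NPY near EC25 plus isoproterenol at EC100; 0% = vehicle plus submaximal agonist and 100% = vehicle plus saturating agonist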
The depositor's hits bear a star; x = not tested or not shown. Compounds with a hit are over-represented: about 1.9% of the library has one in this group of screens.

SMILES | NPY-Y1 antag | NPY1 pot ag | NPY Y2 blocker | NPY-Y2 PAM-ag
O=C(CCCOc1ccc(Cl)cc1Cl)N/N=C/c1ccccc1 | 16.1 | -54.0 | 4.5 | -31.5
CCOC(=O)c1nn(-c2ccc(Cl)cc2)c2nnc(Cc3ccccc3)c(=O)n12 | -1.1 | 5.3 | 4.0 | -14.2
Cc1ccc(/C(=N/Nc2nc3ccccc3s2)C2=C(O)c3ccccc3C2=O)cc1 | 20.3* | -3.2 | x | -9.3
CC(O)c1c(OCc2ccccc2)ncnc1OCc1ccccc1 (centres undefined) | 32.9* | -27.4 | 3.2 | -14.5
Cc1oc(-c2cccc(Cl)c2)nc1CN1CCC(C(=O)NCc2ccco2)CC1 | 5.7 | -5.6 | 3.1 | -5.3
CC(O)CNCc1ccc(Cl)cc1Cl (centres undefined) | 1.2 | -3.8 | x | -22.0
c1ccc(CN2CCC(Nc3nc(-c4cccs4)nc4ccccc34)CC2)cc1 | 21.1* | 4.3 | x | 29.2
S=c1[nH]nc(CCCc2n[nH]c(=S)o2)o1 | x | 19.3 | x | 10.0
COc1ccccc1N(CC(=O)Nc1cccc(C(F)(F)F)c1)S(C)(=O)=O | 0.2 | 2.0 | x | -31.6
COC(=O)[C@@]1(Cc2ccc(OC)cc2)[C@H]2c3cc(C(=O)N(C)C)n(C[C@H](O)CO)c3C[C@H]2CN1C(=O)c1ccccc1 | -1.1 | 0.9 | 1.8 | 4.2
CC(=O)N/N=C(\N)c1nonc1N | x | 16.6 | x | -25.4
COc1cc(NC(=S)NCCc2ccc(S(N)(=O)=O)cc2)c(OC)cc1Cl | 4.1 | 3.9 | x | 7.0
Cc1ccc(C(C(=O)NC2CCCCC2)N(C(=O)Cc2c[nH]c3ccccc23)c2ccccc2C)o1 (centres undefined) | 3.2 | -12.9 | 1.4 | -3.5
O=C(CSc1nnc(-c2ccccc2)n1-c1ccccc1)c1cccs1 | -2.4 | 49.1* | 4.7 | 31.1*
N#Cc1c(-c2ccccc2)c(-c2ccccc2)nn(CC(=O)NNC(=O)Nc2ccc(Cl)cc2)c1=O | x | 51.2* | x | 38.9*
CO/N=C(\c1nonc1N)N1CCN(c2ccc([N+](=O)[O-])cc2Cl)CC1 | 14.1 | -11.2 | 1.5 | 9.7
O=C(NC1CCCC1)C(c1cccs1)N(Cc1ccco1)C(=O)Cn1nnc(-c2cccs2)n1 (centres undefined) | 6.2 | -28.3 | 9.2 | -19.7
COc1ccc(/C=C(\C#N)C(=O)NCC(c2ccc(F)cc2)N2CCOCC2)cc1 (centres undefined) | x | 8.0 | x | -26.7
Cc1ccccc1CCNC(=O)C1CCN(S(=O)(=O)c2ccc(-n3cnnn3)cc2)CC1 | -0.9 | 13.4 | 0.4 | 0.1
COc1ccc(Nc2ncnc3scc(-c4ccc(OC)cc4)c23)cc1 | 20.7* | -55.2 | 31.8* | 0.5
Cc1cc(OCC(F)(F)C(F)(F)C(F)(F)C(F)(F)C(F)(F)C(F)F)nc(N)n1 | 0.1 | 62.2* | 5.3 | 37.9*
Cc1cc(C(C)(C)C)oc1C(=O)N(CC(=O)NC1CCCC1)Cc1ccccc1Cl | 25.6* | -31.2 | 27.1* | -20.0
Nc1nc(SCC(=O)NCc2ccccc2)[nH]c(=O)c1NC(=O)c1ccccc1F | 5.8 | -15.1 | 2.3 | -4.1
Cc1ccc(C(=O)N/C(=C\c2ccc(Br)cc2)c2nc(=S)[nH][nH]2)cc1 | -14.1 | 47.4* | -4.6 | 21.1
CC(C)NC(=O)C1CCN(C(=O)c2cc3sccc3n2Cc2ccc(F)cc2)CC1 | -6.8 | 29.1 | -0.4 | 16.9
SMILES | NPY-Y1 antag | NPY1 pot ag | NPY Y2 blocker | NPY-Y2 PAM-ag
CCOC(=O)C1=C(C)N(C)C(C)=C(C(=O)OCC)C1c1ccc(C(=O)OC)cc1 | 35.1* | -15.1 | 24.8* | -13.3
COc1ccc(Br)cc1CN1CCCCCCC1 | 21.6* | -30.6 | 21.3* | -25.4
CC(C)c1ccc(/C=C/C(=O)NCCCc2ccccc2)cc1 | 25.2* | -14.3 | 29.9* | -28.4
CC12CC3CC(C)(C1)CC(CN1CCOCC1)(C3)C2 | -5.7 | 11.2 | 6.9 | -3.9
CCC(CC)c1nn2c(N)c(/C=C3\C(C)=Nc4ccccc43)c(=O)nc2s1 | x | 87.8* | x | 50.6*
Nc1nc(CN2CCN(c3ccccc3)CC2)nc(Nc2ccc(Cl)cc2)n1 | -0.2 | 2.7 | x | 5.5
Cc1ccc(NC(=O)/C=C/c2cccc(C(F)(F)F)c2)cc1 | -1.2 | -16.3 | 5.0 | -10.8
Cc1c(NC(=O)c2cccs2)cccc1-c1nc2ccccc2s1 | -3.3 | 46.1* | 6.2 | 27.4*
COc1ccccc1N1CCN(C(c2ccc(F)cc2)c2nnnn2C(C)C)CC1 (centres undefined) | 24.1* | -12.8 | 18.1* | 3.8
COc1ccc(NC(=O)N2CCC(CO)(CC3CCCCO3)CC2)c(OC)c1 (centres undefined) | x | 0.1 | x | -10.2
COCCNCC(O)CON=C1c2ccccc2-c2ccccc21 (centres undefined) | -4.8 | 101.3* | x | 92.0*
COC(=O)NC1(C(=O)O)CCCC1 | x | 7.2 | x | 13.4
Cn1c(=O)c2c(nc(CN3CCc4ccccc4C3)n2CCc2ccccc2)n(C)c1=O | 26.2* | 4.1 | 8.4 | -3.5
C=CCc1ccccc1OCC(O)Cn1ccnc1C (centres undefined) | 3.2 | 12.0 | 6.0 | 19.6
Cc1ccc(N(CC(=O)NCCc2ccc(F)cc2)S(=O)(=O)c2ccc(Cl)c([N+](=O)[O-])c2)c(C)c1 | -8.1 | 67.8* | -4.6 | 38.8*
CC(C)c1ccc(NC(=S)N2CCCC(c3ccc(F)cc3)=N2)cc1 | x | -16.4 | x | -7.5
O=S(=O)(N/N=C/c1ccc2c(c1)OCCO2)c1ccc(Cl)cc1 | 3.5 | 1.2 | 12.5 | -19.7
COc1ccc(C(=O)CSc2nc3ncccc3[nH]2)cc1OC | x | -10.4 | x | -20.4
COc1ccccc1-c1coc2cc(OC(=O)N3CCOCC3)ccc2c1=O | x | 13.4 | x | 5.0
C=CCNC(=O)c1ccccc1NC(=O)COc1ccccc1 | -1.7 | -4.2 | x | 3.8
Cc1ccc(NC(=O)COC(=O)CN2C(=O)COc3ccccc32)cc1 | -3.8 | -27.4 | -0.6 | 6.3
N=C1SC(CC(=O)Nc2ccccc2[N+](=O)[O-])C(=O)N1c1ccccc1 (centres undefined) | x | 6.7 | x | -19.4
CCC(C)(C(=O)NC1CCCC1)N(Cc1cccs1)C(=O)Cc1cccs1 (centres undefined) | 37.0* | -30.4 | 38.4* | 7.9
COc1ccc(CNC(=O)C2=C(C)C(=O)OC23CCC(C)CC3)cc1 (centres undefined) | 0.3 | -3.3 | -3.0 | -12.1
O=C(NC1CCCCC1)C(c1ccc2ncccc2c1)N(Cc1ccccc1)C(=O)c1cccs1 (centres undefined) | 24.0* | -1.5 | 24.7* | -27.4
SMILES | NPY-Y1 antag | NPY1 pot ag | NPY Y2 blocker | NPY-Y2 PAM-ag
CC(C)COC(=O)Nc1nnc(SCCOc2ccccc2)s1 | 29.1* | -49.3 | 14.0 | -23.2
N#CCc1ccc(NC(=O)Nc2cccc(Cl)c2)cc1 | -17.6 | 36.6* | -3.3 | 20.2
C=CC[n+]1ccc(/C=C2\C=Cc3cc(C)ccc3N2CC)c2ccccc21 | 7.8 | 26.6 | x | 31.4*
CCOC(=O)N1CCN(CC(O)COc2ccc(C)cc2C(C)(C)C)CC1 (centres undefined) | -10.8 | 76.8* | 0.5 | 61.1*
CN(Cc1cccs1)C(=O)Cn1cnc2ccccc2c1=O | 4.8 | -8.0 | x | 2.1
Cn1ncc(C(=O)N=S(C)(=O)c2ccccc2)c1[N+](=O)[O-] (centres undefined) | x | 10.7 | x | -2.5
O=C(O)COc1ccccc1/C=N/NC(=O)CN1CCN(Cc2ccc(Cl)cc2)CC1 | x | 19.5 | x | 6.0

Assay outcomes deposited in PubChem by The Scripps Research Institute Molecular Screening Center.
